# This is a sample that favours compounds with a hit; in the whole collection about 1.8% have one here.
# MT1-MMP act inh – blocks activation of human MT1-MMP | GFP/RFP ratio change, % at 20 µM | P50281 | AID 651647 | HT1080 RFP-PRO-GFP cells, GFP/RFP ratio fluorescence, overnight; percent of plate control window, DMSO zero | 0.061% of 360,000 active;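 active = GFP/RFP ratio change of at least 30% with cell ATP level not reduced by more than half and red fluorescence within 50% of control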
#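 Material – HT1080 RFP-PRO-GFP cells · Control set – DMSO wells and RFP-L50D-GFP cells · Incubation – overnight cell settling, then overnight compound exposure, 37 °C, 5% CO2 · Compound dosing – single-point 20 µM compound, 1% DMSO · Read-out – GFP/RFP fluorescence ratio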
# MsrA inh – inhibitors of bovine MsrA | purified bovine MsrA, absorbance read-out | inhibition, % at 15.5 µM | 0.75% of 360,000 active;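 note: 0% = vehicle wells with enzyme and 100% = reference inhibitor wells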
# beta cell repl – inducers of beta-cell replication in MIN6 cells; MIN6 cells proliferation, ATPlite luminescence, 48 h; cells starved in 0.2% serum; 100% = growth in 10% serum; proliferation, % at 10 µM; AID 2380; 0.29% of 330,000 active;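 active = compounds whose signal lies at least 3.5 SD above the mean of all wells on their plate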;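 note: 0% = DMSO-treated cells in low-serum medium and 100% = 10% serum control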
# MsrA act – bovine methionine sulfoxide reductase A activation; activation, % at 10.6 µM; 0.3% of 360,000 active; AID 602163; purified bovine MsrA, absorbance read-out; in the data active = activation above about 7.5%;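 note: 0% = vehicle and 100% = reference activator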
# DAGLB inh – blocks human DAGLB lipase activity | AID 504411 | 0.059% of 340,000 active | HEK293T DAGLB membrane lysate, EnzChek fluorogenic substrate | Q8NCG7 | inhibition, % at 5.17 µM; in the data active = inhibition above about 34%;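 note: 0% = enzyme with vehicle and 100% = wells lacking enzyme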
# Target sequence (Q8NCG7 whole entry, looked up): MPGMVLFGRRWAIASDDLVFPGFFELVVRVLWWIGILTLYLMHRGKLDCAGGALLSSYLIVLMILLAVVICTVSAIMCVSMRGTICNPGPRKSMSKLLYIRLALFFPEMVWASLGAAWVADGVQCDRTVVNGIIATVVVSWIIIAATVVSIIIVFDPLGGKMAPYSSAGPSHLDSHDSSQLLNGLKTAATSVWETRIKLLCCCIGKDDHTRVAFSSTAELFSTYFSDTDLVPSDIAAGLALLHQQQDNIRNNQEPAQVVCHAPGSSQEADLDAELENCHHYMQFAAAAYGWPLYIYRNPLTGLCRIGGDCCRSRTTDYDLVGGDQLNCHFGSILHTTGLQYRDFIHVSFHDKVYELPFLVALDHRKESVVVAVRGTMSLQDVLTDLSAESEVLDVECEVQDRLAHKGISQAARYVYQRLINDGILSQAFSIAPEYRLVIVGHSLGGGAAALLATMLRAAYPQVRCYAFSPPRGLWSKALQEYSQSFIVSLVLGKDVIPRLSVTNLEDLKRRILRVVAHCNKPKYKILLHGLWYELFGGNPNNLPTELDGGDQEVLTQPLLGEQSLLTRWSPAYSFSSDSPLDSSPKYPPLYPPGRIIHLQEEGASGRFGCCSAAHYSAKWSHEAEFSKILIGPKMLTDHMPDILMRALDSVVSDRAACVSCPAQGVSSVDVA
# SKN-1 block – blocks SKN-1 activity in C. elegans | C. elegans VP596 Pgst-4::GFP/RFP ratio, acrylamide-induced, 24 h | inhibition, % at 21.8 µM | 0.49% of 360,000 active | AID 624304;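 active = interference check ratio from 0.5 to 1.5 plus GFP to RFP signal ratio inhibition reaching or exceeding a fixed threshold, cut at about 30% in these data, passing the limit was not always enough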
# MsrA activ conf – confirmation of bovine methionine sulfoxide reductase A activators; shares compounds with MsrA act; purified bovine MsrA, absorbance read-out; activation, % at 10.6 µM; 12% of 1,000 active; in the data active = activation above about 4%;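 note: enzyme coupled to thioredoxin and thioredoxin reductase with NADPH; 0% = vehicle wells and 100% = reference activator wells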
# MT1-MMP act val – validation of inhibitors of human MT1-MMP activation; shares compounds with MT1-MMP act inh; HT1080 RFP-PRO-GFP cells, GFP and RFP fluorescence ratio, overnight; 10% of 200 active; inhibition, % at 20 µM;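 active = inhibition of at least 50% in the primary cell screen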
# MsrA conf – confirmation of bovine MsrA inhibitors; shares compounds with MsrA inh; purified bovine MsrA, absorbance read-out; inhibition, % at 15.5 µM; 41% of 2,300 active;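 note: coupled to thioredoxin reductase with NADPH and selenocystamine and DMSO as substrate; 0% = vehicle only and 100% = full effect of reference inhibitor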
# Numbers without * were called inactive; / = no result shown. Cut-off read from the data, not from the text of the source, unless noted: active = inhibition above about 4.5%; inactive = the rest.
SMILES,MT1-MMP act inh,MsrA inh,beta cell repl,MsrA act,DAGLB inh,SKN-1 block,MsrA activ conf,MsrA conf,others
Cc1nc(Nc2nc(CSc3nc4ccccc4[nH]3)cc(=O)[nH]2)nc2ccccc12,12,-1,0,-2,2,14,/,/,
CCOc1ccc(NS(=O)(=O)c2ccc3[nH]c(=O)c(=O)[nH]c3c2)cc1,4,1,0,-4,/,12,/,/,
Cc1ccc(C(=O)/C=C/c2cn(CN3CCN(C)CC3)c3ccccc23)cc1,-2,2,-6,-1,-3,18,/,/,
CCCCOc1ccc(-c2csc(N)n2)cc1[N+](=O)[O-],3,9.4*,0,-5,-1,3,/,4,
COCCNC(=O)c1cc2cc3ccc(OC)cc3nc2o1,2,4.8*,2,-5,-2,2,/,4,
O=C(C1=C(c2ccccc2)C(=O)c2ccccc2C1=O)c1ccccc1,-47,72*,/,-1,5,1,/,59*,
C[C@@H]1CN([C@H](C)CO)C(=O)CCCn2cc(nn2)CO[C@H]1CN(C)S(=O)(=O)c1cn(C)cn1,/,0,/,/,/,/,/,/,
O=C1C(Cl)=C(Nc2ccc(O)cc2)C(=O)c2ccccc21,6,17*,-6,9.2*,13,9,7.0*,12*,
c1cc2c(cc1-c1[nH]ncc1CN1C[C@H]3CC[C@H]1C3)OCO2,3,0,-2,12*,1,-5,-2,/,
CC(=O)c1ccc(NC(=O)c2ccc([N+](=O)[O-])o2)cc1,11,11*,-4,9.1*,-1,0,2,5.7*,
Cc1c(NC(=O)Cn2[nH]c(=O)c3ccccc3c2=O)c(=O)n(-c2ccccc2)n1C,0,0,-4,23*,-1,-18,-1,/,
O=C1NCCN(Cc2ccc(Cl)c(F)c2)C1CC(=O)N1CCCCO1 (stereo not drawn),-2,-1,0,8.6*,1,-2,-2,/,
CC(=O)C1=C(C)N(CC(C)C)C(=S)NC1c1cccc(Cl)c1 (stereo not drawn),/,1,/,/,/,/,/,/,
COc1ccc(C(CCNCc2ccc(OC(C)C)cc2)c2ccccc2OC)cc1 (stereo not drawn),-6,-3,-4,0,-8,6,/,/,
N#C/C(=C\c1ccc(OCC(N)=O)cc1)C(=O)NC1CC1,-2,3,5,13*,-1,8,-1,/,
CC(=O)Nc1nc(-c2ccc(Cl)cc2)nc(C)c1C(C)=O,-2,0,-1,8.9*,-2,-19,2,/,
CN(CC(=O)Nc1ccccc1Cl)C(=O)COC(=O)c1ccc([N+](=O)[O-])s1,0,1,-5,12*,0,12,2,/,
COc1ccc(CN2C(=O)CSCC2(C)C(=O)Nc2c(C)cccc2C)cc1 (stereo not drawn),0,0,/,/,/,12,/,/,
COc1ccc(CNC(=O)CN(Cc2ccc(OC)cc2)C(=O)CCC(=O)Nc2nccs2)cc1,-1,-1,3,-1,0,-22,/,/,
COc1ccc(/C=C/C(=O)Nc2cc(S(=O)(=O)N3CCCCC3)ccc2N2CCCCC2)cc1OC,-3,1,0,-3,3,16,/,/,
COCCCNC(=O)c1nnn2c1nc(N)c1cc(Cl)ccc12,/,1,/,/,/,/,/,/,
CS(=O)(=O)N1CCN(c2nc3ccc(Cl)cc3s2)CC1,2,1,0,-5,0,-1,/,/,
CN(C)/C=C/c1oc2ccc(O)cc2c1[N+](=O)[O-],58*,5.5*,-1,-5,23,28,/,4,MT1-MMP act val=51*
S=c1nc(-c2ccccc2Cl)[nH][nH]1,4,0,-2,8.1*,0,-7,1,/,
